Laboratory results from ChEMBL document CHEMBL1126084, “2-Acetylpyridine thiocarbonohydrazones. Potent inactivators of herpes simplex virus ribonucleotide reductase” (J Med Chem, 1992).

How the values were obtained:
[1] = tested on: Human alphaherpesvirus 1; experiment: Inhibition of HSV-1 ribonucleotide reductase; design: concentration or dose not given beside the values; details: concentration not given here
Method in brief: (§1)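 Partially purified HSV-1 ribonucleotide reductase, assayed by reduction of purified [14C]CDP in 200 mM Hepes Na+ pH 7.7, 10 mM dithiothreitol, 2 μM CDP (500 Ci/mol, 3–4 × Km), with and without 5 μM inhibitor unless otherwise indicated. First-order kinact (per hour) and v0 of decelerating product time courses come from iterative nonlinear least squares. kinact is the net increase over the uninhibited control, and % inhibition refers to v0.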

[2] = tested on: Human alphaherpesvirus 1; experiment: Inhibitory index against HSV-1 ribonucleotide reductase
Method in brief: (§2)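 Index per eq 1 combines kinact and percent inhibition of initial velocity from reductase reactions ±5 μM inhibitor (unless otherwise indicated). 0.99 is subtracted from the calculated ratio, so a non-inhibiting, non-inactivating compound scores zero. HSV-1 and human enzymes were assayed under their respective conditions.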

[3] = tested on: Human alphaherpesvirus 1; experiment: Inactivation of HSV-1 ribonucleotide reductase at rate constant K inact; method in brief: as §1
[4] = biological target: T1, Ribonucleoside-diphosphate reductase RR1 (Homo sapiens) (UniProt P23921+Q7LG56+P31350); experiment: Inhibition of human ribonucleotide reductase; type: protein-complex assay; design: concentration or dose not given beside the values; details: concentration not given here
Method in brief: (§3)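 The ATP contributed about 3 μM iron, keeping inhibitors iron-complexed. Reactions ran ±5 μM inhibitor unless otherwise indicated. kinact (per hour, net over the control) and v0 came from iterative nonlinear least-squares fits of decelerating time courses.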

[5] = biological target: T1, Ribonucleoside-diphosphate reductase RR1 (Homo sapiens); experiment: Inhibitory index against human ribonucleotide reductase; type: protein-complex assay; method in brief: as §2
[6] = biological target: T1, Ribonucleoside-diphosphate reductase RR1 (Homo sapiens); experiment: Inactivation of human ribonucleotide reductase at rate constant K inact; type: protein-complex assay; method in brief: as §3
[7] = biological target: T1, Ribonucleoside-diphosphate reductase RR1 (Homo sapiens); experiment: Apparent enzyme activity measured as the ratio of HSV-1 and human enzyme inhibition induces; type: functional; details: Human alphaherpesvirus 1
Method in brief: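 Apparent selectivity is the ratio of HSV-1 to human inhibition indices, each from eq 1 at 5 μM inhibitor or at the indicated concentration for each enzyme.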

[8] = tested on: Human alphaherpesvirus 1; experiment: Inhibitory index against HSV-1 ribonucleotide reductase calculated as, [1+k inact/f+0.01] where f = 1-% inhibition/100).; type: functional; method in brief: as §2
[9] = tested on: Human alphaherpesvirus 1; experiment: Inactivation of HSV-1 ribonucleotide reductase by the compound (5 uM) at rate constant K inact.; type: functional; method in brief: as §1
[10] = biological target: T1, Ribonucleoside-diphosphate reductase RR1 (Homo sapiens); experiment: Inhibition of human ribonucleotide reductase by the compound (5 uM); type: protein-complex assay; method in brief: as §3
[11] = tested on: Human alphaherpesvirus 1; experiment: Inhibition of HSV-1 ribonucleotide reductase by the compound (5 uM); type: functional; method in brief: as §1
[12] = biological target: T1, Ribonucleoside-diphosphate reductase RR1 (Homo sapiens); experiment: Inhibitory index against human ribonucleotide reductase calculated as, [1+k inact/f+0.01] where f = 1-% inhibition/100).; type: protein-complex assay; method in brief: as §2
[13] = biological target: T1, Ribonucleoside-diphosphate reductase RR1 (Homo sapiens); experiment: Inactivation of human ribonucleotide reductase by the compound (5 uM) at rate constant K inact.; type: protein-complex assay; method in brief: as §3

Compound | inhibition [1] | Inhibitory index [2] | kinact [3] | inhibition [4] | Inhibitory index [5] | kinact [6] | Apparent selectivity (HSV-1/human inhibition index ratio) [7] | Inhibitory index [8] | kinact [9] | inhibition [10] | Inhibition [11] | Inhibitory index [12] | kinact [13]
C/C(=N\N=C(/S)N/N=C(\S)Nc1cccc(C#N)c1)c1ccccn1 | 0% | 32 | 32 h⁻¹ | 80% | 6.6 | 0.6 h⁻¹ | 4.8 |  |  |  |  |  | 
C/C(=N\N=C(/S)N/N=C(\S)Nc1ccc(Cl)c([N+](=O)[O-])c1)c1ccccn1 | 7% | 48 | 45 h⁻¹ | 20% | 0.24 | 0 h⁻¹ | 200 |  |  |  |  |  | 
C/C(=N\N=C(/S)N/N=C(\S)NCCCN1CCOCC1)c1ccccn1 |  |  |  |  |  |  | 24 | 7 | 6.1 h⁻¹ | 23% | 12% | 0.29 | 0 h⁻¹
C/C(=N\N=C(/S)N/N=C(\S)Nc1ccc(Cl)cc1C)c1ccccn1 | 31% | 42 | 29 h⁻¹ | 55% | 3.4 | 1 h⁻¹ | 12 |  |  |  |  |  | 
C/C(=N\N=C(/S)N/N=C(\S)Nc1ccccc1Cl)c1cccc[n+]1[O-] | 11% | 1.2 | 1 h⁻¹ |  |  |  |  |  |  |  |  |  | 
C/C(=N\NC(=O)N/N=C(\S)Nc1ccccc1Cl)c1ccccn1 | 30% | 7.5 | 5 h⁻¹ |  |  |  |  |  |  |  |  |  | 
COc1cccc(N/C(S)=N/N=C(\S)N/N=C(\C)c2ccccn2)c1 | 6.7% | 22 | 21 h⁻¹ | 58% | 1.7 | 7 h⁻¹ | 1.3 |  |  |  |  |  | 
C/C(=N\Nc1nnc(Nc2ccccc2Cl)s1)c1ccccn1 | 53% | 32 | 15 h⁻¹ |  |  |  |  |  |  |  |  |  | 
COc1ccccc1/N=C(\S)N/N=C(\S)N/N=C(\C)c1ccccn1 | 0% | 23 | 23 h⁻¹ | 44% | 4.5 | 2.1 h⁻¹ | 5.1 |  |  |  |  |  | 
C/C(=N\N=C(/S)N/N=C(\S)Nc1ccc(C(C)(C)C)cc1)c1ccccn1 | 10% |  | 16 h⁻¹ |  |  |  |  |  |  |  |  |  | 
C/C(=N\N=C(/S)N/N=C(\S)Nc1ccc(C#N)cc1)c1ccccn1 | 0% | 29 | 29 h⁻¹ | 64% | 1.7 | 0 h⁻¹ | 17 |  |  |  |  |  | 
C/C(=N\N=C(/S)N/N=C(\S)Nc1ccc([N+](=O)[O-])cc1)c1ccccn1 | 14% | 38 | 33 h⁻¹ | 56% | 4.2 | 1.3 h⁻¹ | 9.1 |  |  |  |  |  | 
C/C(=N\NC(=O)NNC(=O)Nc1ccccc1Cl)c1ccccn1 | 0% | 0 | 0 h⁻¹ |  |  |  |  |  |  |  |  |  | 
O=C(NNC(=S)N/N=C/c1ccccn1)Nc1ccccc1Cl | 14% | 27 | 23 h⁻¹ | 66% | 1.9 | 0 h⁻¹ | 14 |  |  |  |  |  | 
C/C(=N\N=C(/S)N/N=C(\S)NC1CCCC1)c1ccccn1 | 7% | 13 | 12 h⁻¹ | 64% | 9.8 | 3 h⁻¹ | 1.3 |  |  |  |  |  | 
C/C(=N\N=C(/S)N/N=C(\S)Nc1ccc(Br)cc1)c1ccccn1 | 23% | 57 | 44 h⁻¹ | 29% | 3.2 | 2 h⁻¹ | 18 |  |  |  |  |  | 
CC(C)C/C(=N\N=C(/S)N/N=C(\S)Nc1ccccc1Cl)c1ccccn1 | 38% | 23 | 14 h⁻¹ | 25% | 0.33 | 0 h⁻¹ | 70 |  |  |  |  |  | 

Compound | inhibition [1] | Inhibitory index [2] | kinact [3] | inhibition [4] | Inhibitory index [5] | kinact [6] | Apparent selectivity (HSV-1/human inhibition index ratio) [7] | Inhibitory index [8] | kinact [9] | inhibition [10] | Inhibition [11] | Inhibitory index [12] | kinact [13]
C/N=C(\S)N/N=C(\S)N/N=C(\C)c1ccccn1 | 17% | 5 | 4 h⁻¹ | 19% | 0.35 | 0.1 h⁻¹ | 14 |  |  |  |  |  | 
C/C(=N\N=C(/S)N/N=C(\S)Nc1ccc(C)cc1)c1ccccn1 | 25% | 21 | 16 h⁻¹ | 64% | 7 | 2 h⁻¹ | 3 |  |  |  |  |  | 
C/C(=N\N=C(/S)N/N=C(\S)Nc1cc(Cl)c(Cl)cc1Cl)c1ccccn1 | 22% | 21 | 16 h⁻¹ | 3% | 0.03 | 0 h⁻¹ | 680 |  |  |  |  |  | 
Cc1cccc(/C=N/N=C(\S)N/N=C(\S)Nc2ccccc2Cl)n1 | 41% | 27 | 16 h⁻¹ | 65% | 1.8 | 0 h⁻¹ | 15 |  |  |  |  |  | 
C/C(=N\N=C(/S)N/N=C(\S)Nc1ccc(I)cc1)c1ccccn1 | 24% | 29 | 22 h⁻¹ | 5% | 0.05 | 0 h⁻¹ | 560 |  |  |  |  |  | 
C/C(=N\N=C(/S)N/N=C(\S)Nc1cccc(Cl)c1)c1ccccn1 | 50% | 72 | 36 h⁻¹ | 48% | 0.9 | 0 h⁻¹ | 80 |  |  |  |  |  | 
S=C(N/N=C/c1ccccn1)NNC(=S)Nc1ccccc1Cl | 51% | 25 | 12 h⁻¹ | 45% | 0.8 | 0 h⁻¹ | 31 |  |  |  |  |  | 
COc1c(Cl)cccc1/N=C(\S)N/N=C(\S)N/N=C(\C)c1ccccn1 | 0% | 25 | 25 h⁻¹ | 50% | 1 | 0 h⁻¹ | 26 |  |  |  |  |  | 
C/C(=N\N=C(/S)N/N=C(\S)Nc1ccccc1I)c1ccccn1 | 18% | 35 | 29 h⁻¹ | 23% | 5.4 | 4 h⁻¹ | 6.5 |  |  |  |  |  | 
C/C(=N\N=C(/S)N/N=C(\S)Nc1cc(Cl)ccc1Cl)c1ccccn1 | 8% | 59 | 55 h⁻¹ | 20% | 0.24 | 0 h⁻¹ | 240 |  |  |  |  |  | 
C/C(=N\N=C(/S)N/N=C(\S)Nc1cccc(Br)c1)c1ccccn1 | 15% | 47 | 40 h⁻¹ | 21% | 2.8 | 2 h⁻¹ | 17 |  |  |  |  |  | 
COc1ccc([N+](=O)[O-])cc1/N=C(\S)N/N=C(\S)N/N=C(\C)c1ccccn1 | 44% | 71 | 40 h⁻¹ | 11% | 3.5 | 3 h⁻¹ | 21 |  |  |  |  |  | 
C/C(=N\N=C(/S)N/N=C(\S)Nc1ccc(Cl)cc1)c1ccccn1 | 61% | 99 | 39 h⁻¹ | 73% | 2.6 | 0 h⁻¹ | 38 |  |  |  |  |  | 
C/C(=N\N=C(/S)N/N=C(\S)Nc1ccccc1Br)c1ccccn1 | 38% | 34 | 21 h⁻¹ | 14% | 0.16 | 0 h⁻¹ | 210 |  |  |  |  |  | 
C/C(=N\N=C(/S)N/N=C(\S)Nc1ccccc1C(F)(F)F)c1ccccn1 | 6% | 11 | 10 h⁻¹ | 43% | 5.9 | 3 h⁻¹ | 1.8 |  |  |  |  |  | 
COc1ccc(N/C(S)=N/N=C(\S)N/N=C(\C)c2ccccn2)cc1 | 45% | 29 | 16 h⁻¹ | 52% | 1.1 | 0 h⁻¹ | 28 |  |  |  |  |  | 
C/C(=N\N=C(/S)N/N=C(\S)Nc1ccccn1)c1ccccn1 | 57% | 65 | 28 h⁻¹ | 67% | 2 | 0 h⁻¹ | 33 |  |  |  |  |  | 
